Results reported in ChEMBL document CHEMBL1140926, “Novel indazole non-nucleoside reverse transcriptase inhibitors using molecular hybridization based on crystallographic overlays” (J Med Chem, 2009).

Columns and labels:
[1] = target: Human immunodeficiency virus type 1 reverse transcriptase (Human immunodeficiency virus 1, UniProt Q72547); assay: Inhibition of RNA-dependent DNA polymerase activity of wild type HIV1 reverse transcriptase
[2] = target: Human immunodeficiency virus type 1 reverse transcriptase (Human immunodeficiency virus 1, UniProt Q72547, K103N); assay: Inhibition of RNA-dependent DNA polymerase activity of HIV1 reverse transcriptase K103N mutant
[3] = target: Human immunodeficiency virus type 1 reverse transcriptase (Human immunodeficiency virus 1, UniProt Q72547, Y181C); assay: Inhibition of RNA-dependent DNA polymerase activity of HIV1 reverse transcriptase Y181C mutant
[4] = system: Human immunodeficiency virus 1; assay: Antiviral activity against HIV1 NL4-3 in HeLaP4 reporter cell assessed as virus replication by FluorAceTM beta-galactosidase reporter assay; type: functional, organism-based; settings: Human immunodeficiency virus 1, NL4-3, HeLaP4
How it was run: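 Antiviral IC50 reported as the geometric mean of at least three independent experiments, with standard deviation given.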

[5] = Metabolic stability in human liver microsomes assessed as half life; type: ADME, Microsome
[6] = Metabolic stability in human hepatocytes assessed as half life; type: ADME, cell-based, Liver, Hepatocyte
[7] = Cytotoxicity against human HeLaP4 cells; type: cell-based

SMILES | IC50 [1] [nM] | IC50 [2] [nM] | IC50 [3] [nM] | IC50 [4] [nM] | half-life [5] [h] | half-life [6] [h] | CC50 [7] [nM]
CCc1n[nH]c2ccc(F)c(Oc3cc(C#N)cc(C#N)c3)c12 | 25 | 183 | 32 | 4.6 | > 2 | > 6 | > 100000
Cc1n[nH]c2ccc(F)c(Oc3cc(C#N)cc(C#N)c3)c12 | 50 |  | 145 | 14 | > 2 | > 6 | > 100000
Cc1n[nH]c2cccc(Oc3cc(C#N)cc(C#N)c3)c12 | 332 |  |  |  |  |  | 
CCc1n[nH]c2cccc(Oc3cc(C#N)cc(C#N)c3)c12 | 112 |  |  |  |  |  | 
COCc1n[nH]c2cccc(Oc3cc(C#N)cc(C#N)c3)c12 | 1670 |  |  |  |  |  | 
Cc1n[nH]c2ccc(Cl)c(Oc3cc(C#N)cc(C#N)c3)c12 | 399 |  |  |  |  |  | 
CNCc1n[nH]c2cccc(Oc3cc(C#N)cc(C#N)c3)c12 | > 30000 |  |  |  |  |  | 
Cc1n[nH]c2c(CO)ccc(Oc3cc(C#N)cc(C#N)c3)c12 | 71 | 1270 |  | 14 | > 2 | 0.183 | > 100000
CC(C)c1nc(COC(N)=O)n(Cc2ccncc2)c1Sc1cc(Cl)cc(Cl)c1 [CAPRAVIRINE] |  |  |  | 0.5 | 0.125 |  | 
O=C1Nc2ccc(Cl)cc2[C@@](C#CC2CC2)(C(F)(F)F)O1 [EFAVIRENZ] |  |  |  | 0.4 |  |  | 
